CTSL1 counter: counter-screen for PFM18AAP inhibitors: inhibitors of F. hepatica cathepsin L1; recombinant F. hepatica cathepsin L1, Z-Leu-Arg-MCA fluorescence; inhibition, % at 5.96 µM; hit rate 0.49% among 300,000;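 active = inhibition above the mean of all tested compounds plus 3 SD, set per screening campaign, cut at about 17% in these data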
SENP1 inh: blocks the human SENP1 SUMO protease catalytic domain | hit rate 0.21% among 360,000 | inhibition, % at 10 µM | Q9P0U3 | recombinant SENP1 catalytic domain, CyPet-SUMO1-YPet FRET cleavage;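 active = inhibition at least 30% at 10 µM, raw YFP signal under a set limit, fluorescence ratio 0.5 to 1.5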
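Material: hSENP1 catalytic domain, recombinant; medium: Tris pH 8 with BME, BSA, NP40 and catalase; compound: single concentration of 10 µM compound, 0.5% DMSO final; technique: FRET read of cyan and yellow fluorescence; timing: 50 min enzyme reaction, room temperature, light-protected; reagent: SFCypet-SUMO1-SFYpet substrate at 25 nM; control set: no-enzyme low, enzyme-DMSO high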
HDAC3 inh: inhibitors of human histone deacetylase 3. inhibition, % at 8.3 µM. O15379. recombinant HDAC3, fluorogenic peptide/trypsin coupled, fluorescence. hit rate 0.15% among 320,000; in the data active = inhibition above about 26%, passing the limit was not always enough; inconclusive = no clear call, values can overlap the other calls
PfM18AAP inh: PfM18AAP enzyme inhibition; recombinant PfM18AAP, H-Glu-NHMec fluorogenic cleavage; inhibition, % at 7.35 µM; hit rate 1.2% among 290,000; AID 1822;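 active = inhibition above the campaign mean inhibition over all tested compounds plus 3 SD, cut at about 28% in these data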
GAA850 FXN act: frataxin GAA850 promoter activation; HEK293 lucGAA850 FXN promoter luciferase reporter, 24 h; percent of 10 µM SAHA response; activation, % at 6 µM; hit rate 0.56% among 360,000;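 active = activation above the average of all compounds screened plus 3 SD, cutoff fixed separately per campaign, cut at about 7.5% in these data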
AHR act: activates the human aryl hydrocarbon receptor. P35869. AHR-responsive luciferase reporter cells, luminescence. activation, % at 5 µM. hit rate 2.5% among 320,000. AID 2796; in the data active = activation above about 47%
Each line names hits and unclear results; the compound was inactive in the other large screens. This is a sample that favours compounds with a hit; in the whole collection about 4.2% have one here.

COc1ccc(C2C3=C(CC(C)(C)CC3=O)N(CC(=O)O)C3=C2C(=O)CC(C)(C)C3)cc1OC	CTSL1 counter 20
COc1cccc(C(C)(O)c2nc(-c3ccc(N(C)C)cc3)cs2)c1 (stereo unspecified)	none (no result: CTSL1 counter, HDAC3 inh, PfM18AAP inh, AHR act)
O=C(Nc1cc(Cl)ccc1Cl)c1noc2c1CCCC2	AHR act 75 (no result: PfM18AAP inh)
COc1ccc(/C=N/NC(=O)c2nc(-c3ccccc3)cc(-c3ccccc3)n2)cc1	none
CCOC(=O)NC(=S)Nc1cccc(C)n1	none (no result: CTSL1 counter, HDAC3 inh, PfM18AAP inh, AHR act)
COc1ccc(NC(=O)c2cc(-c3cc(C)cc(C)c3O)n[nH]2)cc1Cl	AHR act 80.3
O=C1Nc2ccccc2Oc2cc([N+](=O)[O-])ccc21	none
Cc1cccc(NC(=S)N/N=C/c2ccc([N+](=O)[O-])s2)c1	AHR act 71
O=C(Nc1ccccc1O)c1ccc([N+](=O)[O-])cc1	HDAC3 inh 53, AHR act 70
CCN1c2ccccc2NC2C1C(C(C)=O)C(=O)N2c1ccc(Cl)cc1 (stereo unspecified)	AHR act 83
C[C@H](CO)N1C[C@H](C)[C@@H](CN(C)S(=O)(=O)c2ccccc2)Oc2ccc(NC(=O)Nc3ccc4c(c3)OCO4)cc2C1=O	none (no result: CTSL1 counter, PfM18AAP inh)
CN(CCc1ccccc1)C1CCCN(S(=O)(=O)CC(F)(F)F)C1 (stereo unspecified)	CTSL1 counter 19.4
O=C1Nc2ccc(Br)cc2/C1=C/C1CC=CCC1 (stereo unspecified)	CTSL1 counter 27.6
O=C(Nc1ccc(Cl)cc1)c1ccc2ncsc2c1	AHR act 49
COc1cc(/C=C(\C#N)C(=O)NCC2CCCO2)c([N+](=O)[O-])cc1OC (stereo unspecified)	PfM18AAP inh 30
Cc1csc2ncc(C(=O)Nc3ccc(C(F)(F)F)cc3)c(=O)n12	AHR act 58
O=C1Nc2ccc(Br)cc2C12NNc1ccccc1O2 (stereo unspecified)	AHR act 60.4
Cc1ccc(NCCC(=O)c2cccs2)cc1C	AHR act 48
COc1ccc(CCC(=O)OCC(=O)Nc2sccc2C#N)cc1	none (no result: CTSL1 counter, PfM18AAP inh)
O=C(NC1CCCC1)C(C1CC1)n1c(C2CC2)nc2ccccc21 (stereo unspecified)	none (no result: CTSL1 counter, HDAC3 inh, PfM18AAP inh, GAA850 FXN act, AHR act)
Cc1ccc2[nH]c(=O)c(-c3nc4ccccn4c3NCc3ccco3)cc2c1	AHR act 47.7
CCCS(=O)(=O)NC(=O)C1(C)CCN(C(=O)c2ccc(F)c(C)c2)C1 (stereo unspecified)	none (no result: CTSL1 counter, HDAC3 inh, PfM18AAP inh, AHR act)
Cc1cccc(C(=O)O[C@@H]2[C@H](Cc3ccccc3)NS(=O)(=O)[C@H]3C[C@@H]4C=C[C@]23O4)c1	none (no result: CTSL1 counter, PfM18AAP inh)
CC(C)(C)c1cc(C2COC(=O)COCCOCC(=O)OCCOCCO2)cc(C(C)(C)C)c1O (stereo unspecified)	none (no result: CTSL1 counter, HDAC3 inh, PfM18AAP inh, AHR act)
COc1ccc(NC(=O)c2nc[nH]c2C(=O)N(C)CCO)cc1	none (no result: CTSL1 counter, HDAC3 inh, PfM18AAP inh, AHR act)
CCn1c2ccccc2c2cc(N=C3SC(CC(=O)Nc4ccccc4OC)C(=O)N3C)ccc21 (stereo unspecified)	none
CC1(C)OCC(CNC(=O)c2[nH]c(C(F)(F)F)nc2-c2ccccc2)O1 (stereo unspecified)	none (no result: CTSL1 counter, HDAC3 inh, PfM18AAP inh, GAA850 FXN act, AHR act)
C=CC[C@@H](CC(=O)OC(C)(C)C)C(=O)OC[C@@H]1CCCN1C(=O)[C@H](CC=C)CC(=O)NCCO	none (no result: CTSL1 counter, PfM18AAP inh)
CC(C)C(NS(=O)(=O)c1ccc2c(c1)oc(=O)n2C)C(=O)N1CCN(Cc2ccccc2)CC1 (stereo unspecified)	CTSL1 counter 47 (no result: HDAC3 inh)
COc1ccc(Cl)cc1NC(=O)c1noc2c1CCCC2	none
Cc1ccc2cc(CN(Cc3ccc4c(c3)OCO4)Cc3nnnn3Cc3ccco3)c(=O)[nH]c2c1	none
COC(=O)c1ccc2nc(C3CCCCC3)c(Cc3cccc(Cl)c3)n2c1	none (no result: CTSL1 counter, HDAC3 inh, PfM18AAP inh, GAA850 FXN act, AHR act)
Clc1ccc(N2COC3c4cccc5cccc(c45)C32)cc1 (stereo unspecified)	AHR act 60
O=C(Nc1ccc(Cl)cc1)c1cncs1	AHR act 68
Cc1cc(C(=O)COC(=O)C2=COCCO2)c(C)n1-c1cccc(F)c1	none (no result: PfM18AAP inh)
O=[N+]([O-])c1ccc(N=NNc2ccccc2)cc1	none
